Measurements taken from ChEMBL document CHEMBL1145812, “Synthesis and biological evaluation of 18-methoxycoronaridine congeners. Potential antiaddiction agents” (J Med Chem, 2003).

Key:
[1] = molecular target: Kappa-type opioid receptor (Cavia porcellus, UniProt P41144); assay: Binding affinity was determined against Opioid receptor kappa 1 from guinea pig brain membranes
[2] = molecular target: Mu-type opioid receptor (Cavia porcellus) (UniProt P97266); assay: Inhibition of [3H]DAMGO binding to Opioid receptor mu 1 from guinea pig brain membranes; design: concentration or dose not given beside the values; details: concentration not given here
Mu-type opioid receptor (Cavia porcellus), sequence (P97266 whole entry): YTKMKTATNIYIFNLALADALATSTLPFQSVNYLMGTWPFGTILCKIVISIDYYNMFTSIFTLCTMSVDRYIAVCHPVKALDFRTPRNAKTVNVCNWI
Outline: (§1)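 Guinea pig brain membranes (0.5 mg protein/sample) were incubated at 25 °C in 50 mM Tris-HCl, pH 7.5, with receptor-specific radioligand and compound at 1 µM. Nonspecific binding was defined with 10 µM naloxone. Values are the mean ± SE of three separate experiments, each run in triplicate.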

[3] = molecular target: T1, Neuronal acetylcholine receptor; alpha3/beta4 (Homo sapiens, UniProt P30926+P32297); assay: Recovery from Ach evoked currents at Nicotinic acetylcholine receptor alpha3-beta4 at 20 uM concentration; assay type: functional
T1 sequence (P30926 whole entry): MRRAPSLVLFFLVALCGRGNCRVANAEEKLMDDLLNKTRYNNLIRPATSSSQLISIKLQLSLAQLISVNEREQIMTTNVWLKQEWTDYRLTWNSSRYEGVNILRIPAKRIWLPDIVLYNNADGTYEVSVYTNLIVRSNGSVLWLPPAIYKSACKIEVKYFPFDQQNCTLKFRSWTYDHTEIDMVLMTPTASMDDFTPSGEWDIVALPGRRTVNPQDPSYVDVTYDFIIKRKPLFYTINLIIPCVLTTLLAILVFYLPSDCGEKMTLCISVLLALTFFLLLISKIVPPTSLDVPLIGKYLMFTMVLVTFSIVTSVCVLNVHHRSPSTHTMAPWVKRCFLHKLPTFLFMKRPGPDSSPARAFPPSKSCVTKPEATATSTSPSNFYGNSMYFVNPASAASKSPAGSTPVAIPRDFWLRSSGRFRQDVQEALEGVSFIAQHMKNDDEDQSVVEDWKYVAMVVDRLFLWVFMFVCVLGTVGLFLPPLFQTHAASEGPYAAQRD
T1 sequence (P32297 whole entry): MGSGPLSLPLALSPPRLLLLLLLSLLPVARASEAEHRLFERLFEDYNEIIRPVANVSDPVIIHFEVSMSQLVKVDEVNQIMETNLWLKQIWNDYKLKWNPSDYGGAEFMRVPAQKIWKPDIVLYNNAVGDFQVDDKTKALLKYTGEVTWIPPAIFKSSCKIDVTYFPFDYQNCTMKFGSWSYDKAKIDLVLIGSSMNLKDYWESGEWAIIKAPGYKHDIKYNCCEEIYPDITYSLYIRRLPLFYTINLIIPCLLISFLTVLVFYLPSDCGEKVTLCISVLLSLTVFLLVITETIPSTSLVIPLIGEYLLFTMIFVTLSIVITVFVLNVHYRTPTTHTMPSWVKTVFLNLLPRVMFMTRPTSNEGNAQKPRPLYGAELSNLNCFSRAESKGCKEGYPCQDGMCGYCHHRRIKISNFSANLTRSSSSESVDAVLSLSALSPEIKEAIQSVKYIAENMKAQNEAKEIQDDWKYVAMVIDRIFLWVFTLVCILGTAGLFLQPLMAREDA
Outline: (§2)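 HEK293 cells transiently co-transfected with nAChR α3 and β4 cDNAs plus EGFP; EGFP-positive cells recorded 12–36 h later by whole-cell voltage clamp at -70 mV. Pipette: CsCl/CsF/HEPES/EGTA, pH 7.2; bath: NaCl/KCl/HEPES/glucose, pH 7.3. Each compound was co-applied at 20 µM (one at 18 µM) with 1 mM ACh. Reported: percent inhibition, rate of inhibition and percent recovery, as mean ± SEM.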

[4] = Relative inhibition index (RI) was determined as the % recovery / (rate of inhibition) and is expressed relative to Compound 3; assay type: functional
Outline: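 Read from the same α3β4 whole-cell ACh (1 mM) co-application recordings. The index is percent recovery divided by rate of inhibition, normalised to the parent reference ligand. Values below 1.0 mean lower Ki; values above 1.0 mean higher Ki.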

Mu-type opioid receptor = Mu-type opioid receptor (Cavia porcellus, UniProt P97266); assay: Binding affinity was determined against Opioid receptor mu 1 from guinea pig brain membranes
Mu-type opioid receptor, sequence (P97266 whole entry): as the sequence (P97266 whole entry) above

[5] = molecular target: T1, Neuronal acetylcholine receptor; alpha3/beta4; assay: Inhibition of Ach evoked currents at Nicotinic acetylcholine receptor alpha3-beta4 by 20 uM concentration; assay type: functional; outline: as §2
[6] = molecular target: T1, Neuronal acetylcholine receptor; alpha3/beta4; assay: Rate of inhibition of Ach evoked currents at Nicotinic acetylcholine receptor alpha3-beta4 by 20 uM concentration; assay type: functional; outline: as §2
[7] = molecular target: Kappa-type opioid receptor (Cavia porcellus) (UniProt P41144); assay: Inhibition of [3H]U-69593 binding to Opioid receptor kappa 1 from guinea pig brain membranes; design: concentration or dose not given beside the values; details: concentration not given here; outline: as §1
Kappa-type opioid receptor (Cavia porcellus), sequence (P41144 whole entry): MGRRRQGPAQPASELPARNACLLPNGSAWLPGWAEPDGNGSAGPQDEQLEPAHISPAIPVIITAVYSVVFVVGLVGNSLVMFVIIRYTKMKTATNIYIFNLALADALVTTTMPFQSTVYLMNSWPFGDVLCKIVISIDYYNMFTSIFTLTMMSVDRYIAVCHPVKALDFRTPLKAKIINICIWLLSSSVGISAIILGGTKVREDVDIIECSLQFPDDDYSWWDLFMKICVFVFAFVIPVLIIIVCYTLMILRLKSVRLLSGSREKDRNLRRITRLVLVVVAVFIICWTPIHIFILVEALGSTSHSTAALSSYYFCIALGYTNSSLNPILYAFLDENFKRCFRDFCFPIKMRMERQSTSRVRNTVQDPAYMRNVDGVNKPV

[8] = molecular target: T1, Neuronal acetylcholine receptor; alpha3/beta4; assay: Binding affinity towards Nicotinic acetylcholine receptor alpha3-beta4 determined from kinetic measures of koff/kon; assay type: protein-complex assay
Outline: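 Ki was estimated as koff/kon from α3β4 whole-cell recordings with drug at 20 µM co-applied with 1 mM ACh. koff was taken from the rate of recovery and kon from the rate of inhibition.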

[9] = molecular target: T1, Neuronal acetylcholine receptor; alpha3/beta4; assay: Rate of inhibition of Ach evoked currents at Nicotinic acetylcholine receptor alpha3-beta4 by 18 uM concentration; assay type: functional; outline: as §2
[10] = molecular target: T1, Neuronal acetylcholine receptor; alpha3/beta4; assay: Recovery from Ach evoked currents at Nicotinic acetylcholine receptor alpha3-beta4 at 18 uM concentration; assay type: functional; outline: as §2
[11] = molecular target: T1, Neuronal acetylcholine receptor; alpha3/beta4; assay: Inhibition of Ach evoked currents at Nicotinic acetylcholine receptor alpha3-beta4 by 18 uM concentration; assay type: functional; outline: as §2
[12] = molecular target: T1, Neuronal acetylcholine receptor; alpha3/beta4; assay: Rate of inhibition of Ach evoked currents at alpha3-beta4 nicotinic acetylcholine receptor by 20 uM concentration; assay type: functional; outline: as §2
[13] = molecular target: T1, Neuronal acetylcholine receptor; alpha3/beta4; assay: Recovery from Ach evoked currents at alpha3-beta4 nicotinic acetylcholine receptor at 20 uM; assay type: functional; outline: as §2
[14] = molecular target: T1, Neuronal acetylcholine receptor; alpha3/beta4; assay: Inhibition of Ach evoked currents at alpha3-beta4 nicotinic acetylcholine receptor by 20 uM concentration; assay type: functional; outline: as §2
[15] = molecular target: Mu-type opioid receptor (Cavia porcellus) (UniProt P97266); assay: Inhibitory activity was determined against Opioid receptor mu 1 from guinea pig brain membranes at 1 uM concentration, using 0.25 nM of [3H]DAMGO radioligand; details: Membrane; outline: as §1
[16] = molecular target: T1, Neuronal acetylcholine receptor; alpha3/beta4; assay: Recovery from Ach evoked currents at alpha3-beta4 nicotinic acetylcholine receptor at 20 uM concentration; assay type: functional; outline: as §2

Kappa-type opioid receptor, sequence (P41144 whole entry): as above

Row | Structure (SMILES) | inhibition [2] [%] | RI [4] | inhibition [7] [%] | Rate of inhibition [12] [s⁻¹] | Recovery [13] [%] | inhibition [14] [%] | further results
1 | COCC[C@H]1CC2CN3CCc4c([nH]c5ccccc45)[C@](C(=O)OC)(C2)[C@H]13 [18-METHOXYCORONARIDINE] | 50 | 1 | 20 |  |  |  | Ki [1]: 5.1 µM; Recovery [3]: 12%; Ki (Mu-type opioid receptor): 1.1 µM; inhibition [5]: 98%; Rate of inhibition [6]: 5.5 s⁻¹; Ki [8]: 0.7 µM
2 | COCC[C@H]1CC2CN3CCc4c([nH]c5ccccc45)[C@](C(=O)NCCCCCCNC(=O)CCCC[C@@H]4SCC5NC(=O)NC54)(C2)C13 (some centres undefined) | 19 |  | 9 |  |  |  | 
3 | COC(=O)[C@@]12CC3C[C@H](CCO)[C@@H]1N(CCc1c2[nH]c2ccccc12)C3 | 15 | 5.4 | 4 |  |  |  | Rate of inhibition [9]: 6.5 s⁻¹; Recovery [10]: 73%; inhibition [11]: 98%
4 | CNCC[C@H]1CC2CN3CCc4c([nH]c5ccccc45)[C@](C(=O)OC)(C2)[C@H]13 | 24 | 1.1 | 7 | 8.5 | 21 | 98 | 
5 | COC(=O)[C@@]12CC3C[C@H](CCOCc4ccccc4)[C@@H]1N(CCc1c2[nH]c2ccccc12)C3 |  |  | 6 |  |  |  | Recovery [3]: 0%; inhibition [5]: 64%; Rate of inhibition [6]: 2.2 s⁻¹; inhibition [15]: 12%
6 | COCC[C@H]1CC2CN3CCc4c([nH]c5ccccc45)[C@](C(=O)NCCN(C)C)(C2)[C@H]13 | 4 | 3.9 | 11 | 9.5 |  | 93 | Recovery [16]: 81%
7 | COC(=O)[C@@]12CC3C[C@H](CCN(C)C)[C@@H]1N(CCc1c2[nH]c2ccccc12)C3 | 15 | 0.9 | 11 | 8 | 16 | 99 | 
8 | COCC[C@H]1CC2CN3CCc4c([nH]c5ccccc45)[C@](C(=O)OCCNC(C)=O)(C2)[C@H]13 | 0 | 3.1 | 3 | 6.7 | 45 | 95 | 
9 | COCC[C@H]1CC2CN3CCc4c([nH]c5ccccc45)[C@](C(=O)NCCO)(C2)[C@H]13 | 7 | 4.7 | 9 | 7.9 | 80 | 85 | 
10 | COCC[C@H]1CC2CN3CCc4c([nH]c5ccccc45)[C@](C(=O)OCCN(C)C)(C2)[C@H]13 | 16 | 0.7 | 78 | 10.3 | 16 | 98 | Ki [1]: 0.188 µM
11 | COCCOC(=O)[C@@]12CC3C[C@H](CCOC)[C@@H]1N(CCc1c2[nH]c2ccccc12)C3 | 5 | 0.6 | 24 | 6 | 8 | 99 | 
12 | COCCC1C2CN3CCc4c([nH]c5ccccc45)[C@](C(=O)OC)(C2)[C@H]13 (some centres undefined) | 18 | 1.6 | 10 | 4.1 | 14 | 94 | 
13 | COCC[C@H]1CC2CN3CCc4c([nH]c5ccccc45)[C@](C(=O)O)(C2)[C@H]13 |  | 2.4 | 7 | 5.1 | 27 | 59 | inhibition [15]: 11%
14 | COCC[C@H]1CC2CN3CCc4c([nH]c5ccccc45)[C@](C(=O)OCCO)(C2)[C@H]13 | 8 | 1.2 | 8 | 7.6 | 20 | 97 | 
15 | COCCNC(=O)[C@@]12CC3C[C@H](CCOC)[C@@H]1N(CCc1c2[nH]c2ccccc12)C3 | 10 | 2.3 | 6 | 9.2 |  | 96 | Recovery [16]: 46%
